Experimental findings from paper PMC4745115 (Nature communications, 2014) are described below.

Assay [1] concerns the target T1, BetP (Corynebacterium glutamicum, UniProt P54582, G153D).
T1 sequence (P54582 1-595 G153D): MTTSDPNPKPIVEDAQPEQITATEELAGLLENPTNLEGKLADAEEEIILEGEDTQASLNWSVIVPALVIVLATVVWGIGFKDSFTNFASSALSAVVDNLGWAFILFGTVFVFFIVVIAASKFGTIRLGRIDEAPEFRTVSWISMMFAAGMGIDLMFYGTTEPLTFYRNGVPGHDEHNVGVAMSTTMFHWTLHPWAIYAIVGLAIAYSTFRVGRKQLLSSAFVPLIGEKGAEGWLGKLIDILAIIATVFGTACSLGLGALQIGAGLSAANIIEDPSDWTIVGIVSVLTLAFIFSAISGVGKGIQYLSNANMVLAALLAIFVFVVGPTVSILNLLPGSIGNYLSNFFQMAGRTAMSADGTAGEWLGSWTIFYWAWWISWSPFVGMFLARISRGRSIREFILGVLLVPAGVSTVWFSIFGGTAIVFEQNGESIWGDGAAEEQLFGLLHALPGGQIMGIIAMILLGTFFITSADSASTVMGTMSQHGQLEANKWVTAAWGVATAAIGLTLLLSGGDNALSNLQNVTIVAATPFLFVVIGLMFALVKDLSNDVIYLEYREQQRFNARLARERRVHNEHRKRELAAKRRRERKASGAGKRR
Briefly: tryptophan fluorescence titration, proteoliposomes. The assay is classed as binding. An outline of the steps:
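Strep-tagged BetP-G153D was expressed in E. coli, affinity-purified in DDM, and reconstituted into E. coli polar-lipid liposomes (lipid/protein 10:1 w/w, 250 mM KPi pH 7.5), used at 100 μg/ml protein. Substrate was 0.1–16 mM with 100 mM NaCl at pH 7.5, or 0.8–30 mM (pH 5.5) or 0.8–100 mM (pH 7.5) without NaCl. Excitation 295 nm; emission at 340 nm, eight readings averaged. Mean and SD were fitted for the binding constant.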

The target of assay [2] is BetP (Corynebacterium glutamicum, UniProt P54582). Briefly: […]-betaine uptake in E. coli MKH13 expressing BetP. The assay is classed as cell-based. To be noted: 250 μM [14C]-betaine, NaCl titration, pH 7.5, 800 mOsmol/kg, 37 °C; labelled compound.
Chain of BetP (Corynebacterium glutamicum, UniProt P54582) (P54582 whole entry): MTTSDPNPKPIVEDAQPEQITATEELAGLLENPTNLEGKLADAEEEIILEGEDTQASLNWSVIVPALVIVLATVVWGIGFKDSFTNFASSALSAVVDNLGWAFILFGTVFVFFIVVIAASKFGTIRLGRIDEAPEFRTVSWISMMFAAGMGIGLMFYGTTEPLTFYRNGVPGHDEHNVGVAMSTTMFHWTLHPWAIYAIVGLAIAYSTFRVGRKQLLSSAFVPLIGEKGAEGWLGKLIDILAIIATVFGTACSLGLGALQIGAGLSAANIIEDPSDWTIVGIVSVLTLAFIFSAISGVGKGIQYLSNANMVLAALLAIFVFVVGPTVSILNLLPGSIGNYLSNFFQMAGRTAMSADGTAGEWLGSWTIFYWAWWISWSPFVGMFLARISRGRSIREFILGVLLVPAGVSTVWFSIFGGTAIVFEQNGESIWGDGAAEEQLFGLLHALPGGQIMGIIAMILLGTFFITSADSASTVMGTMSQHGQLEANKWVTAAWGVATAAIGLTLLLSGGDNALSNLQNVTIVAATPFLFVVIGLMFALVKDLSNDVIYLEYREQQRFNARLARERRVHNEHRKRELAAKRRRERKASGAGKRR

As to `C[N+](C)(C)CCO` [Choline], the affinity on BetP [1], expressed as Kd, was 1150 ± 90 µM. Take `C[N+](C)(C)CC(=O)[O-]` [[14C]-betaine]: the “[14C]-betaine uptake in E. coli MKH13 expressing BetP” value on BetP [2] was “cells expressing BetP WT or the mutant N309A”.
